# Assay results as given in ChEMBL document CHEMBL1133762, “Aureobasidins: structure-activity relationships for the inhibition of the human MDR1 P-glycoprotein ABC-transporter” (J Med Chem, 2000).
# Legend:
# [1] = biological target: P-glycoprotein (ABCB1, MDR1) (Homo sapiens, UniProt P08183); test: Human MDR1 Pgp inhibitory activity by using standard calcein-AM efflux method with the human leukemia CEM cells.; format: cell-based, CCRF-CEM; details: probe calcein-AM; for IC50: human, human leukemia CEM cells
# Sequence of P-glycoprotein (ABCB1, MDR1) (P08183 whole entry): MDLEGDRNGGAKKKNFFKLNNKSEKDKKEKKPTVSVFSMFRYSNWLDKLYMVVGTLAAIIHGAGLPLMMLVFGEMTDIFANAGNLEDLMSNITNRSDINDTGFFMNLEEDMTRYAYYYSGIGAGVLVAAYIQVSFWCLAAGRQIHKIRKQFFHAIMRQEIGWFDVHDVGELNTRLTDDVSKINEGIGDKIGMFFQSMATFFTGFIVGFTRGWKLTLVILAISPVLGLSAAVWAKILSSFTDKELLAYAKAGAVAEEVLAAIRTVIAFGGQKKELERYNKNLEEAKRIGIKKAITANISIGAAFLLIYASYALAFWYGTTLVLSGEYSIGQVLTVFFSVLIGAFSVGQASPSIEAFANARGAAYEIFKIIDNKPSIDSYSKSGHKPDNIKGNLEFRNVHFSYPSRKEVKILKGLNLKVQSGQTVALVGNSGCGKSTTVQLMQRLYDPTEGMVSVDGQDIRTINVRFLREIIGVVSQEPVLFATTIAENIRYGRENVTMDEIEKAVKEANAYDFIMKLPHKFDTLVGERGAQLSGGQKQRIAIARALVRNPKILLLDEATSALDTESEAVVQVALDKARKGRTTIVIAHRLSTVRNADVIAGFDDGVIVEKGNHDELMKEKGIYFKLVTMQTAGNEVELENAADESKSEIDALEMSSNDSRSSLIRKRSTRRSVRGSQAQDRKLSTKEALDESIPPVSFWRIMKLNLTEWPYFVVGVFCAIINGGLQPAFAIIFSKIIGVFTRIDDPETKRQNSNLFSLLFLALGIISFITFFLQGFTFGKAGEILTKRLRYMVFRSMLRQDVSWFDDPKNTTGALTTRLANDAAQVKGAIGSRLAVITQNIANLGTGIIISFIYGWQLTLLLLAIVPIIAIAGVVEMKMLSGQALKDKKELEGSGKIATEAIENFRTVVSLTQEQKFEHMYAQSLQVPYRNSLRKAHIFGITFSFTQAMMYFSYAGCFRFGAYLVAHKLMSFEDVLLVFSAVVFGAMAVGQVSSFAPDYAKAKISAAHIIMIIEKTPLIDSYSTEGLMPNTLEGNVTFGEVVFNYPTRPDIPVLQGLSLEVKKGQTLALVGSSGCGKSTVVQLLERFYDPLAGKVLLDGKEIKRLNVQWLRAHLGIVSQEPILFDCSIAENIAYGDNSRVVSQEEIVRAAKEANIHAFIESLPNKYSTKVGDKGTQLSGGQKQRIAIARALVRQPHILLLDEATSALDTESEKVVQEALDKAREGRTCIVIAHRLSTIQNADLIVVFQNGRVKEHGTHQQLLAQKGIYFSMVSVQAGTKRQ
# [2] = tested on: Saccharomyces cerevisiae; test: Minimum growth-inhibitory concentration against Saccharomyces cerevisiae ATCC 9763 by agar dilution method by the suspension of a fungi containing ~5 x 10e (7) cells/mL.; format: functional
# Summary of the method: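 Agar dilution on Sabouraud–dextrose agar plates with graded compound concentrations. A loopful of yeast suspension (about 5 × 10⁷ cells/mL) was streaked on the surface. Plates were incubated at 30 °C for 3 days. MIC is the lowest concentration with no detectable growth.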
# [3] = biological target: ATP-dependent translocase ABCB1 (Homo sapiens, UniProt P08183); test: Direct comparison of the antifungal activities with the relative Pgp-inhibitory potencies, calculated by comparing ug/mL IC50(or IC20).; format: functional
# Sequence of ATP-dependent translocase ABCB1 (P08183 whole entry): as above
# [4] = tested on: Saccharomyces cerevisiae; test: Relative antifungal activity (against Saccharomyces cerevisiae) compared to AbA
smiles,measurement,setting,value
CC[C@H](C)[C@@H]1NC(=O)[C@@H]2CCCN2C(=O)[C@H](Cc2ccccc2)N(C)C(=O)[C@H](Cc2ccccc2)NC(=O)[C@H](C(C)C)N(C)C(=O)[C@@H]([C@@H](C)CC)OC(=O)[C@@H](C(C)(C)O)N(C)C(=O)[C@H](CC(C)C)NC(=O)[C@H](C(C)C)N(C)C1=O,IC50,[1],390 nM
same,IC20,[1],100 nM
same,MIC,[2],> 25 µg/mL
CC[C@@H](C)[C@@H]1NC(=O)[C@@H]2CCCN2C(=O)[C@H](Cc2ccccc2)N(C)C(=O)[C@H](Cc2ccccc2)NC(=O)[C@H](C(C)C)N(C)C(=O)[C@@H]([C@@H](C)CC)OC(=O)C(=C(C)C)N(C)C(=O)[C@H](CC(C)C)NC(=O)[C@H](C(C)C)N(C)C1=O [listing 1 of 2 here],IC50,[1],180 nM
same,IC20,[1],60 nM
same,Pgp AbA/analogue ratio,[3],12.5
same,antifungal AbA/analogue ratio,[4],< 0.016
CC[C@@H](C)[C@@H]1NC(=O)[C@@H]2CCCN2C(=O)[C@H](Cc2ccccc2)N(C)C(=O)[C@H](Cc2ccccc2)NC(=O)[C@H](C(C)C)N(C)C(=O)[C@@H]([C@@H](C)CC)OC(=O)C(=C(C)C)N(C)C(=O)[C@H](CC(C)C)NC(=O)[C@H](C(C)C)N(C)C1=O [listing 2 of 2 here],MIC,[2],> 25 µg/mL
CC[C@@H](C)[C@@H]1NC(=O)[C@@H]2CCCN2C(=O)[C@H](Cc2ccccc2)N(C)C(=O)[C@H](Cc2ccccc2)NC(=O)[C@H](C(C)C)N(C)C(=O)[C@@H]([C@@H](C)CC)OC(=O)CN(C)C(=O)[C@H](CC(C)C)NC(=O)[C@H](C(C)C)N(C)C1=O,IC50,[1],890 nM
same,IC20,[1],310 nM
same,Pgp AbA/analogue ratio,[3],2.7
CC[C@H](C)[C@@H]1NC(=O)[C@@H]2CCCN2C(=O)[C@H](Cc2ccccc2)N(C)C(=O)[C@H](Cc2ccccc2)NC(=O)[C@H](C(C)C)N(C)C(=O)[C@@H]([C@@H](C)CC)OC(=O)[C@H](C(C)(C)O)N(C)C(=O)[C@H](CC(C)C)NC(=O)[C@H](C(C)C)N(C)C1=O,IC50,[1],2270 nM
same,IC20,[1],680 nM
same,MIC,[2],0.4 µg/mL
CC[C@@H](C)[C@@H]1NC(=O)[C@@H]2CCCN2C(=O)[C@H](Cc2ccccc2)N(C)C(=O)[C@H](Cc2ccccc2)NC(=O)[C@H](C(C)C)N(C)C(=O)[C@@H](C(C)C)OC(=O)[C@H](C(C)(C)O)N(C)C(=O)[C@H](CC(C)C)NC(=O)[C@H](C(C)C)N(C)C1=O,MIC,[2],0.4 µg/mL
CC[C@@H](C)[C@@H]1NC(=O)CCCCCCCNC(=O)[C@H](C(C)C)N(C)C(=O)[C@@H]([C@@H](C)CC)OC(=O)[C@H](C(C)(C)O)N(C)C(=O)[C@H](CC(C)C)NC(=O)[C@H](C(C)C)N(C)C1=O [listing 1 of 2 here],IC50,[1],7420 nM
same,IC20,[1],2630 nM
same,Pgp AbA/analogue ratio,[3],0.4
same,antifungal AbA/analogue ratio,[4],< 0.016
CC[C@@H](C)[C@@H]1NC(=O)CCCCCCCNC(=O)[C@H](C(C)C)N(C)C(=O)[C@@H]([C@@H](C)CC)OC(=O)[C@H](C(C)(C)O)N(C)C(=O)[C@H](CC(C)C)NC(=O)[C@H](C(C)C)N(C)C1=O [listing 2 of 2 here],MIC,[2],> 25 µg/mL
CC[C@@H](C)[C@@H]1NC(=O)[C@@H]2CCCN2C(=O)[C@H](Cc2ccccc2)N(C)C(=O)[C@H](Cc2ccccc2)NC(=O)[C@H](C(C)C)N(C)C(=O)[C@@H]([C@@H](C)CC)OC(=O)[C@H](C(C)(C)O)N(C)C(=O)[C@H](CC(C)C)NC(=O)C(C(C)C)OC1=O (stereo partly drawn) [listing 1 of 2 here],IC50,[1],1660 nM
same,IC20,[1],460 nM
same,Pgp AbA/analogue ratio,[3],1.4
same,antifungal AbA/analogue ratio,[4],< 0.016
CC[C@@H](C)[C@@H]1NC(=O)[C@@H]2CCCN2C(=O)[C@H](Cc2ccccc2)N(C)C(=O)[C@H](Cc2ccccc2)NC(=O)[C@H](C(C)C)N(C)C(=O)[C@@H]([C@@H](C)CC)OC(=O)[C@H](C(C)(C)O)N(C)C(=O)[C@H](CC(C)C)NC(=O)C(C(C)C)OC1=O (stereo partly drawn) [listing 2 of 2 here],MIC,[2],> 25 µg/mL
CC[C@@H](C)[C@@H]1NC(=O)[C@@H]2CCCN2C(=O)[C@H](Cc2ccccc2)N(C)C(=O)[C@H](C2CCCCC2)NC(=O)[C@H](C(C)C)N(C)C(=O)[C@@H]([C@@H](C)CC)OC(=O)[C@H](C(C)(C)O)N(C)C(=O)[C@H](CC(C)C)NC(=O)[C@H](C(C)C)N(C)C1=O [listing 1 of 2 here],IC50,[1],5880 nM
same,IC20,[1],1450 nM
same,Pgp AbA/analogue ratio,[3],0.5
same,antifungal AbA/analogue ratio,[4],0.25
CC[C@@H](C)[C@@H]1NC(=O)[C@@H]2CCCN2C(=O)[C@H](Cc2ccccc2)N(C)C(=O)[C@H](C2CCCCC2)NC(=O)[C@H](C(C)C)N(C)C(=O)[C@@H]([C@@H](C)CC)OC(=O)[C@H](C(C)(C)O)N(C)C(=O)[C@H](CC(C)C)NC(=O)[C@H](C(C)C)N(C)C1=O [listing 2 of 2 here],MIC,[2],1.6 µg/mL
CC[C@@H](C)[C@@H]1NC(=O)[C@@H]2CCCN2C(=O)[C@H]([C@H](O)c2ccccc2)N(C)C(=O)[C@H](Cc2ccccc2)NC(=O)[C@H](C(C)C)N(C)C(=O)[C@@H]([C@@H](C)CC)OC(=O)[C@H](C(C)C)N(C)C(=O)[C@H](CC(C)C)NC(=O)[C@H](C(C)C)N(C)C1=O [listing 1 of 2 here],IC50,[1],1360 nM
same,IC20,[1],460 nM
same,Pgp AbA/analogue ratio,[3],1.7
same,antifungal AbA/analogue ratio,[4],0.25
CC[C@@H](C)[C@@H]1NC(=O)[C@@H]2CCCN2C(=O)[C@H]([C@H](O)c2ccccc2)N(C)C(=O)[C@H](Cc2ccccc2)NC(=O)[C@H](C(C)C)N(C)C(=O)[C@@H]([C@@H](C)CC)OC(=O)[C@H](C(C)C)N(C)C(=O)[C@H](CC(C)C)NC(=O)[C@H](C(C)C)N(C)C1=O [listing 2 of 2 here],MIC,[2],1.7 µg/mL
CC[C@@H](C)[C@@H]1NC(=O)[C@@H]2CCCN2C(=O)[C@H](Cc2ccccc2)N(C)C(=O)[C@H](Cc2ccccc2)NC(=O)[C@H](C(C)C)N(C)C(=O)[C@@H]([C@@H](C)CC)OC(=O)[C@]2(OC2(C)C)N(C)C(=O)[C@H](CC(C)C)NC(=O)[C@H](C(C)C)N(C)C1=O,IC50,[1],1550 nM
same,IC20,[1],460 nM
CC[C@@H](C)[C@@H]1NC(=O)[C@@H]2CCCN2C(=O)[C@H](Cc2ccccc2)N(C)C(=O)[C@H](Cc2ccccc2)NC(=O)[C@H](C(C)C)N(C)C(=O)[C@@H]([C@@H](C)CC)OC(=O)[C@H]([C@H](C)CO)N(C)C(=O)[C@H](CC(C)C)NC(=O)[C@H](C(C)C)N(C)C1=O,MIC,[2],6.3 µg/mL
CC[C@@H](C)[C@@H]1NC(=O)[C@@H]2CCCN2C(=O)[C@H]([C@H](O)c2ccccc2)N(C)C(=O)[C@H](Cc2ccccc2)NC(=O)[C@H](C(C)C)N(C)C(=O)[C@@H]([C@@H](C)CC)OC(=O)[C@H](C(C)(C)O)N(C)C(=O)[C@H](CC(C)C)NC(=O)[C@H](C(C)C)N(C)C1=O [listing 1 of 2 here],IC50,[1],2150 nM
same,IC20,[1],810 nM
same,Pgp AbA/analogue ratio,[3],1
same,antifungal AbA/analogue ratio,[4],0.5
CC[C@@H](C)[C@@H]1NC(=O)[C@@H]2CCCN2C(=O)[C@H]([C@H](O)c2ccccc2)N(C)C(=O)[C@H](Cc2ccccc2)NC(=O)[C@H](C(C)C)N(C)C(=O)[C@@H]([C@@H](C)CC)OC(=O)[C@H](C(C)(C)O)N(C)C(=O)[C@H](CC(C)C)NC(=O)[C@H](C(C)C)N(C)C1=O [listing 2 of 2 here],MIC,[2],0.8 µg/mL
CC[C@@H](C)[C@@H]1NC(=O)[C@@H]2CCCN2C(=O)[C@H](Cc2ccccc2)N(C)C(=O)[C@H](Cc2ccccc2)NC(=O)[C@H](C(C)C)N(C)C(=O)[C@@H]([C@@H](C)CC)OC(=O)[C@H](C(C)(C)O)N(C)C(=O)[C@H](CC(C)C)NC(=O)[C@H](C(C)C)NC1=O [listing 1 of 2 here],IC50,[1],7550 nM
same,IC20,[1],2670 nM
same,Pgp AbA/analogue ratio,[3],0.3
same,antifungal AbA/analogue ratio,[4],0.25
CC[C@@H](C)[C@@H]1NC(=O)[C@@H]2CCCN2C(=O)[C@H](Cc2ccccc2)N(C)C(=O)[C@H](Cc2ccccc2)NC(=O)[C@H](C(C)C)N(C)C(=O)[C@@H]([C@@H](C)CC)OC(=O)[C@H](C(C)(C)O)N(C)C(=O)[C@H](CC(C)C)NC(=O)[C@H](C(C)C)NC1=O [listing 2 of 2 here],MIC,[2],1.6 µg/mL
